ChEMBL document CHEMBL4196009, “Novel vitexin-inspired scaffold against leukemia” (Eur J Med Chem, 2018)
Active and inactive are the calls of the source. No cut-off for these calls is given here.

Columns and labels:
[1] = test system: KOPN-8; experiment: Cell cycle arrest in human KOPN8 cells assessed as accumulation at S phase at 10 uM after 24 hrs by propidium iodide staining-based flow cytometry (reference value: 66.56%); format: functional
Outline: (§1)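 KOPN-8 cells treated 24 h alongside a DMSO vehicle and a staurosporine (2.0 µM) positive control. Apoptosis was scored by FITC Annexin V / propidium iodide flow cytometry with quadrant gating (early, late apoptotic). DNA content was measured by PI staining to give the percentage of cells in G0/G1, S and G2/M. Groups were compared by t-test; error bars are SD.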

[2] = test system: KOPN-8; experiment: Induction of apoptosis in human KOPN8 cells assessed as effect on Mcl-1 level at 30 uM pre-treated with NAC for 1 hr and measured after 24 hrs by Western blot analysis relative to control; format: functional
Outline: (§2)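 KOPN-8 cells were exposed to compound for 3 h and 24 h, with or without N-acetylcysteine added to a parallel set as antioxidant. Lysates were analysed by Western blot for cleaved PARP, Mcl-1, Ser-2-phosphorylated RNAPII CTD, cMyc, total Rb and pRb. Signals were compared against controls for dose-dependent change.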

[3] = biological target: T1, Retinoblastoma-associated protein (Homo sapiens) (UniProt P06400); experiment: Inhibition of Rb phosphorylation in human KOPN8 cells assessed as ratio of phosphorylated Rb to total Rb levels at 100 uM pre-treated with NAC for 1 hr and measured after 24 hrs by Western blot analysis relative to control; format: cell-based
T1 sequence (whole entry): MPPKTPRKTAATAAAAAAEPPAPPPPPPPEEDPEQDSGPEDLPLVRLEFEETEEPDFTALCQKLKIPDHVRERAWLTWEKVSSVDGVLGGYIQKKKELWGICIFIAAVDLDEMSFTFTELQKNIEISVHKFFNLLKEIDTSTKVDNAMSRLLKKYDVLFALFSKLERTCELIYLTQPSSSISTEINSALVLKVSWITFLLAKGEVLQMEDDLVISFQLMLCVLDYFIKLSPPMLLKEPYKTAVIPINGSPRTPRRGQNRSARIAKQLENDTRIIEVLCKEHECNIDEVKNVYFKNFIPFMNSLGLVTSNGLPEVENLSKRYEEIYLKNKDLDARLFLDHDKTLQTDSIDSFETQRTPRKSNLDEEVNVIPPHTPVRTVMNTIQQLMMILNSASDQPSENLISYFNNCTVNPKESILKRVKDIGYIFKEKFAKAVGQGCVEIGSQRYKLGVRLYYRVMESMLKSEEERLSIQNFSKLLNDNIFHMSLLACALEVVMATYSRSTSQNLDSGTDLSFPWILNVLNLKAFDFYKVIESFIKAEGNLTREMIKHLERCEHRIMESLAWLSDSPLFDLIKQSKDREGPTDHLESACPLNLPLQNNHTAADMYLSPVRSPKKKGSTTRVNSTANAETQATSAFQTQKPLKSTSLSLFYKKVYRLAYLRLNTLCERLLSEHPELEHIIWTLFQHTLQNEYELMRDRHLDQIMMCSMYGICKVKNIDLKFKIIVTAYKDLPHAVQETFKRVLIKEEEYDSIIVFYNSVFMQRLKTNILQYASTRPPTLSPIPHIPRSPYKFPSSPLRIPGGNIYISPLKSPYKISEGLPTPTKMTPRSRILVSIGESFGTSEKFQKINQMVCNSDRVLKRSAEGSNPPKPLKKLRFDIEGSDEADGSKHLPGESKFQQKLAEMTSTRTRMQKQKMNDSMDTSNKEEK
Outline: (§3)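 KOPN-8 pre-B ALL cells were treated for 3 h and 24 h, with or without N-acetyl cysteine added to a parallel set of cells as an antioxidant/ROS quencher. Lysates were analysed by Western blot for phosphorylated Rb and total Rb. The same blots also probed PARP cleavage, Mcl-1, Ser-2-phosphorylated RNAPII CTD and cMyc.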

[4] = test system: KOPN-8; experiment: Induction of apoptosis in human KOPN8 cells assessed as early apoptotic cells at 10 uM after 24 hrs by Annexin V-FITC/propidium iodide staining-based flow cytometry (reference value: 0.1%); format: functional; outline: as §1
[5] = biological target: T1, Retinoblastoma-associated protein (Homo sapiens); experiment: Inhibition of Rb phosphorylation in human KOPN8 cells assessed as ratio of phosphorylated Rb to total Rb levels at 10 uM pre-treated with NAC for 1 hr and measured after 24 hrs by Western blot analysis relative to control; format: cell-based; outline: as §3
[6] = test system: SUP-B15; experiment: Induction of apoptosis in human SUP-B15 cells assessed as early apoptotic cells at 10 uM after 24 hrs by Annexin V-FITC/propidium iodide staining-based flow cytometry (reference value: 0.1%); format: functional
[7] = test system: KOPN-8; experiment: Induction of apoptosis in human KOPN8 cells assessed as effect on Mcl-1 level at 100 uM pre-treated with NAC for 1 hr and measured after 24 hrs by Western blot analysis relative to control; format: functional; outline: as §2
[8] = test system: KOPN-8; experiment: Effect on c-Myc expression in human KOPN8 cells at 10 uM after 24 hrs by Western blot analysis relative to control; format: functional
Outline: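 KOPN-8 cells were treated at 10–100 µM final, with or without N-acetylcysteine co-addition, for 3 h and 24 h. Lysates were analysed by Western blot for PARP cleavage, Mcl-1, phospho-Ser2 RNAPII CTD, c-Myc, total Rb and pRb. Levels are relative to the vehicle control.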

[9] = test system: KOPN-8; experiment: Effect on c-Myc expression in human KOPN8 cells at 100 uM pre-treated with NAC for 1 hr and measured after 24 hrs by Western blot analysis relative to control; format: functional
[10] = test system: MDA-MB-231; experiment: Cell cycle arrest in human MDA-MB-231 cells assessed as accumulation at G0/G1 phase at 20 uM after 24 hrs by propidium iodide staining-based flow cytometry (reference value: 70.47%); format: functional
[11] = test system: KOPN-8; experiment: Induction of apoptosis in human KOPN8 cells assessed as upregulation of cleaved PARP level at 100 uM pre-treated with NAC for 1 hr and measured after 3 hrs by Western blot analysis; format: functional, cell-based; outline: as §2
[12] = test system: MDA-MB-231; experiment: Cell cycle arrest in human MDA-MB-231 cells assessed as accumulation at S phase at 20 uM after 24 hrs by propidium iodide staining-based flow cytometry (reference value: 20.15%); format: functional
[13] = species: Homo sapiens; experiment: Inhibition of RNA polymerase 2 C-terminal domain phosphorylation at Ser2 residue in human KOPN8 cells at 100 uM pre-treated with NAC for 1 hr and measured after 3 hrs by Western blot analysis relative to control; format: cell-based; outline: as §2
[14] = test system: KOPN-8; experiment: Cell cycle arrest in human KOPN8 cells assessed as accumulation at G0/G1 phase at 5 uM after 24 hrs by propidium iodide staining-based flow cytometry (reference value: 24.77%); format: functional; outline: as §1
[15] = test system: KOPN-8; experiment: Induction of apoptosis in human KOPN8 cells assessed as upregulation of cleaved PARP level at 0.5 uM after 24 hrs by Western blot analysis; format: functional, cell-based; outline: as §2
[16] = test system: MDA-MB-231; experiment: Cell cycle arrest in human MDA-MB-231 cells assessed as accumulation at G2/M phase at 5 uM after 24 hrs by propidium iodide staining-based flow cytometry (reference value: 9.38%); format: functional
[17] = test system: SUP-B15; experiment: Induction of apoptosis in human SUP-B15 cells assessed as necrotic cells at 5 uM after 24 hrs by Annexin V-FITC/propidium iodide staining-based flow cytometry (reference value: 9.2%); format: functional
[18] = test system: KOPN-8; experiment: Induction of apoptosis in human KOPN8 cells assessed as effect on Mcl-1 level at 0.5 uM after 24 hrs by Western blot analysis relative to control; format: functional

Row | Compound | Activity [1] | fold change (FC) [2] | fold change (FC) [3] | Activity [4] | fold change (FC) [5] | Activity [6] | fold change (FC) [7] | fold change (FC) [8] | fold change (FC) [9] | Activity [10] | Activity [11] | Activity [12] | fold change (FC) [13] | Activity [14] | Activity [15] | Activity [16] | Activity [17] | fold change (FC) [18]
1 | COc1ccc(-c2c(I)c(=O)c3c(OC)cc(OC)cc3n2S(=O)(=O)c2ccc(OC)cc2)cc1 | 25.66% | 0.7 | 1.2 | 0.2% | 1 | 0.1% | 0.2 | 1.3 | 0.1 | 66.22% | inactive | 17.81% | 1.6 |  |  |  |  | 
2 | CN(C)C(=O)c1cc2cnc(Nc3ccc(N4CCNCC4)cn3)nc2n1C1CCCC1 [RIBOCICLIB] |  |  |  |  |  |  |  |  |  |  |  |  |  | 45.66% | inactive | 4.51% | 25.7% | 1.1
